# According to ChEMBL document CHEMBL2384973, “Pharmacological activity of retinoic acid receptor alpha-selective antagonists in vitro and in vivo” (ACS Med Chem Lett, 2013):
# Calls of active or inactive are those of the source. No cut-off for these calls is given here.
# Experiments:
# Plasma [1] = assay: Drug recovery in CD1 mouse plasma 10^-5 M; type: ADME, cell-free; details: 10 µM
# How it was run: (§1)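 Binding to CD-1 mouse plasma proteins tested at 1.0 × 10–5 M; percent bound and percent recovery reported.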
# Mus musculus [2] = assay: Effect on spermatogenesis in CD1 mouse at 10 mg/kg, iv for 7 days measured after 4 weeks; type: functional, organism-based; design: dose 10 mg/kg
# How it was run: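 Male mice dosed intravenously at 10 mg/kg; testes examined histologically 4 weeks post-treatment for spermatogenesis.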
# Plasma [3] = assay: Fraction unbound in CD1 mouse plasma; type: ADME, cell-free; how it was run: as §1
# Caco-2 [4] = assay: Permeability from apical to basolateral side in human Caco2 cells at 10^-5 M at pH 6.5 to 7.4; type: ADME, cell-based; details: caco-2, pH 6.5, 10 µM
# How it was run: (§2)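 Caco-2 monolayers with apical/basolateral pH gradient 6.5/7.4, compound at 1.0 × 10–5 M; apparent permeability (cm/s) measured in A→B and B→A directions, with percent recovery reported.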
# [5] = Partition coefficient, log D of the compound in n-octanol-PBS at 10^-4 M at pH 7.4; type: physicochemical; details: octanol/water, pH 7.4, 100 µM
# How it was run: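 log D determined at pH 7.4 by n-octanol/PBS partitioning, reported as weighted average.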
# Mus musculus [6] = assay: Effect on spermatogenesis in CD1 mouse assessed as sperm release into testicular lumen at 10 mg/kg, iv after 7 days; type: functional, organism-based; design: dose 10 mg/kg
# How it was run: (§3)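 Male mice given 10 mg/kg intravenously daily; testes examined histologically at end of treatment (6 days, n = 2; 7 days, n = 2) for spermatid alignment and sperm release into the lumen; vehicle controls.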
# Mus musculus [7] = assay: Effect on spermatogenesis in CD1 mouse assessed as disruptive effect on spermatid alignment at 10 mg/kg, iv after 6 days; type: functional, organism-based; design: dose 10 mg/kg; how it was run: as §3
# Mus musculus [8] = assay: Toxicity in CD1 mouse assessed as change in testosterone levels at 2 to 10 mg/kg, po for 7 days by enzyme immunoassay relative to control; type: organism-based; design: dose 2-10 mg/kg, route oral; details: in vivo, 168 h
# How it was run: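 Male CD1 mice treated orally at two regimens (2 or 10 mg/kg daily, 7 days); sera collected for testosterone determination, values plotted for individual mice.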
# [9] = Chemical stability of the compound by HPLC-MS analysis; type: physicochemical
# [10] = Metabolic stability in CD1 mouse liver microsomes assessed as parent compound remaining at 10^-6 M after 60 mins; type: ADME, Microsome; details: read-out: Stability
# How it was run: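 CD-1 mouse liver microsomes incubated with compound at 1.0 × 10–6 M for 60 min; percent parent compound remaining determined.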
# [11] = Aqueous solubility of the compound in PBS at pH 7.4; type: physicochemical; details: buffer
# How it was run: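 Aqueous solubility determined in PBS buffer, pH 7.4; tested range <1–200 μM.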
# Mus musculus [12] = assay: Inhibition of spermatogenesis in CD1 mouse assessed as change in alignment of step 16 spermatids at lumen in stage 8 tubules in testes at 2 to 10 mg/kg, po for 7 days measured after 1 month by bright-field microscopic analysis relative to control; type: functional, organism-based
# How it was run: (§4)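 Male CD1 mice dosed by oral gavage at 2 or 10 mg/kg daily for 7 days, controls vehicle only; testes and epididymides collected one month post-treatment for histological staging of tubules (spermatid alignment at stage VIII, sperm release at stage IX).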
# [13] = molecular target: T1, Retinoic acid receptor alpha (Homo sapiens) (UniProt P10276); assay: Antagonist activity at human RARalpha expressed in human HeLa cells assessed as inhibition of ATRA-induced RARE transactivation after 24 hrs by chloramphenicol acetyltransferase reporter gene assay; type: cell-based
# T1 sequence (whole entry): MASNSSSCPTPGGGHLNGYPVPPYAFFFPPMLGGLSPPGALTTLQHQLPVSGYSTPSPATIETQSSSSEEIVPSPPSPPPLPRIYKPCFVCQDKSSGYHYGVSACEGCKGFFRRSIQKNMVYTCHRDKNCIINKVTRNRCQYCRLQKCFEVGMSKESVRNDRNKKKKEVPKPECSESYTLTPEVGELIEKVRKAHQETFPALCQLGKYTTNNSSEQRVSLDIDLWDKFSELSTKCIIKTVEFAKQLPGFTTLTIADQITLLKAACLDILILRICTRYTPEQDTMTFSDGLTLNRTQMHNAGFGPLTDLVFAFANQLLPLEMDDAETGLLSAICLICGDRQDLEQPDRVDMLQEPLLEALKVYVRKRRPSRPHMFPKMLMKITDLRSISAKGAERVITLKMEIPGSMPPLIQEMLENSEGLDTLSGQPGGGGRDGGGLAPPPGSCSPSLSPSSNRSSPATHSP
# How it was run: (§5)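 HeLa cells cotransfected with RAR constructs and a constant beta-galactosidase plasmid as internal control, given 10–7 M ATRA (submaximal) plus increasing concentrations of compound; CAT reporter expression measured after 24 h. RARα, RARβ and RARγ tested. Vehicle control was dilution medium without retinoid; ATRA served as positive control.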
# Caco-2 [14] = assay: Permeability from basolateral to apical side in human Caco2 cells at 10^-5 M at pH 6.5 to 7.4; type: ADME, cell-based; details: caco-2, pH 6.5, 10 µM; how it was run: as §2
# Mus musculus [15] = assay: Toxicity in CD1 mouse assessed as change in body weight at 2 to 10 mg/kg, po; type: organism-based; design: dose 2-10 mg/kg, route oral; details: in vivo
# How it was run: (§6)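 Male CD1 mice gavaged daily with 2 or 10 mg/kg for 7 days, vehicle controls; body weight followed throughout; testes weighed one month post-treatment; mean ± SD of five mice per regimen, paired Student's t-test against age-matched controls.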
# Mus musculus [16] = assay: Inhibition of spermatogenesis in CD1 mouse assessed as change in morphology of caudal epididymides at 10 mg/kg, po for 7 days measured after 1 month by bright-field microscopic analysis; type: functional, organism-based; design: dose 10 mg/kg; how it was run: as §4
# [17] = Drug uptake in CD1 mouse testes at 3 mg/kg, iv; type: ADME, organism-based, Testis; design: dose 3 mg/kg, route intravenous; details: in vivo
# [18] = Permeability from basolateral to apical side in human Caco2 cellsassessed as drug recovery at 10^-5 M at pH 6.5 to 7.4; type: ADME, cell-based; details: Caco-2, pH 6.5, read-out: permeability; how it was run: as §2
# [19] = molecular target: T1, Retinoic acid receptor alpha (Homo sapiens); assay: Antagonist activity at human RARalpha expressed in human HeLa cells assessed as inhibition of ATRA-induced RARE-chloramphenicol acetyltransferase reporter gene expression after 24 hrs by transactivation competition assay; type: cell-based; how it was run: as §5
# [20] = Drug uptake in CD1 mouse testes at 39 mg/kg, po; type: ADME, organism-based, Testis; design: dose 39 mg/kg, route oral; details: in vivo
# [21] = Metabolic stability in CD1 mouse intestinal microsomes assessed as parent compound remaining at 10^-6 M after 60 mins; type: ADME, Intestine; details: read-out: Stability
# How it was run: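 CD-1 mouse intestinal microsomes incubated with compound at 1.0 × 10–6 M for 60 min; percent parent remaining determined.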
# Mus musculus [22] = assay: Toxicity in CD1 mouse assessed as change in testicular weight at 2 to 10 mg/kg, po for 7 days relative to control; type: organism-based; design: dose 2-10 mg/kg, route oral; details: in vivo, 168 h; how it was run: as §6
# Mus musculus [23] = assay: Defect in spermatogenesis in CD1 mouse testicular tubules at 10 mg/kg, ip after 7 days; type: functional, organism-based; design: dose 10 mg/kg
# How it was run: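 Male mice dosed intraperitoneally at 10 mg/kg daily for 7 days (n = 4); testicular tubules examined histologically one day post-treatment for retained spermatids, with defects quantified.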
# Mus musculus [24] = assay: Inhibition of spermatogenesis in CD1 mouse assessed as change in sperm release at stage 9 into lumen in testes at 2 to 10 mg/kg, po for 7 days measured after 1 month by bright-field microscopic analysis relative to control; type: functional, organism-based; how it was run: as §4
# Mus musculus [25] = assay: Inhibition of spermatogenesis in CD1 mouse assessed as asynchronization of spermatogenic cell association at 10 mg/kg, po for 7 days measured after 1 month by bright-field microscopic analysis; type: functional, organism-based; design: dose 10 mg/kg; how it was run: as §4
# Mus musculus [26] = assay: Effect on spermatogenesis in CD1 mouse assessed as disruptive effect on spermatid alignment at 10 mg/kg, iv after 7 days; type: functional, organism-based; design: dose 10 mg/kg; how it was run: as §3
# Mus musculus [27] = assay: Inhibition of spermatogenesis in CD1 mouse assessed as change in motility of epididymal sperm at 10 mg/kg, po for 7 days measured after 1 month by bright-field microscopic analysis; type: functional, organism-based; design: dose 10 mg/kg
# [28] = Permeability from apical to basolateral side in human Caco2 cells assessed as drug recovery at 10^-5 M at pH 6.5 to 7.4; type: ADME, cell-based; details: Caco-2, pH 6.5, read-out: permeability; how it was run: as §2
# Mus musculus [29] = assay: Effect on spermatogenesis in CD1 mouse assessed as sperm release into testicular lumen at 10 mg/kg, iv after 6 days; type: functional, organism-based; design: dose 10 mg/kg; how it was run: as §3
# Plasma [30] = assay: Plasma protein binding in CD1 mouse at 10^-5 M; type: ADME, cell-free; details: 10 µM; how it was run: as §1
# Mus musculus [31] = assay: Inhibition of spermatogenesis in CD1 mouse assessed as presence of vacuolar-like spaces at 10 mg/kg, po for 7 days measured after 1 month by bright-field microscopic analysis; type: functional, organism-based; design: dose 10 mg/kg; how it was run: as §4
# Mus musculus [32] = assay: Effect on spermatogenesis in CD1 mouse assessed as disruptive effect on spermatid alignment at 2 to 10 mg/kg, po for 7 days; type: functional, organism-based; how it was run: as §4
# Mus musculus [33] = assay: Effect on spermatogenesis in CD1 mouse assessed as sperm release into testicular lumen at 2 to 10 mg/kg, po for 7 days; type: functional, organism-based; how it was run: as §4
compound,measurement,setting,value
Cc1ccc(C2=CCC(C)(C)c3ccc(C(=O)Nc4ccc(C(=O)O)cc4)cc32)cc1,Drug recovery,Plasma [1],99.8%
same,Activity,Mus musculus [2],inactive
same,Fu,Plasma [3],0.8%
same,permeability,Caco-2 [4],8.3 ×10⁻⁶ cm/s
same,logD,[5],3.84
same,Activity,Mus musculus [6],Active
same,Activity,Mus musculus [7],Active
same,Activity,Mus musculus [8],Non-toxic
same,Stability,[9],Stable
same,"remaining at 1 h, 1 µM",[10],49%
same,solubility,[11],136 µM
same,inhibition,Mus musculus [12],inactive
same,Activity,[13],Active
same,permeability,Caco-2 [14],0.7 ×10⁻⁶ cm/s
same,Activity,Mus musculus [15],Non-toxic
same,inhibition,Mus musculus [16],inactive
same,Drug uptake,[17],Active
same,recovery at 10 µM,[18],46%
same,Activity,[19],Active
same,Drug uptake,[20],Not Active
same,"remaining at 1 h, 1 µM",[21],86%
same,Activity,Mus musculus [22],Non-toxic
same,Activity,Mus musculus [23],Active
same,inhibition,Mus musculus [24],inactive
same,inhibition,Mus musculus [25],inactive
same,Activity,Mus musculus [26],Active
same,inhibition,Mus musculus [27],inactive
same,recovery at 10 µM,[28],20%
same,Activity,Mus musculus [29],Active
same,PPB,Plasma [30],99.2%
same,inhibition,Mus musculus [31],inactive
CC1(C)CC=C(c2cnc3ccccc3c2)c2cc(C(=O)Nc3ccc(C(=O)O)cc3)ccc21,Activity,Mus musculus [8],Non-toxic
same,inhibition,Mus musculus [12],inactive
same,Activity,Mus musculus [15],Non-toxic
same,inhibition,Mus musculus [16],inactive
same,Activity,Mus musculus [22],Non-toxic
same,inhibition,Mus musculus [24],inactive
same,inhibition,Mus musculus [25],inactive
same,inhibition,Mus musculus [27],inactive
same,inhibition,Mus musculus [31],inactive
CC1(C)CC=C(c2ccccc2)c2cc(/C=C/c3ccc(C(=O)O)cc3)ccc21,Drug recovery,Plasma [1],93.3%
same,permeability,Caco-2 [4],< 0.7 ×10⁻⁶ cm/s
same,logD,[5],3.25
same,Activity,Mus musculus [32],Active
same,Activity,Mus musculus [33],Active
same,Stability,[9],Stable
same,"remaining at 1 h, 1 µM",[10],79%
same,solubility,[11],3.1 µM
same,recovery at 10 µM,[28],14%
same,PPB,Plasma [30],95.3%
